ChEMBL document CHEMBL4219071, “New histone demethylase LSD1 inhibitor selectively targets teratocarcinoma and embryonic carcinoma cells” (Bioorg Med Chem, 2018)
Activity calls are given as the source filed them. The calls are words filed in the database; no cut-off is given here.

Columns and labels:
HCT-116 [1] = assay: Cytotoxicity against human HCT116 cells at 2 uM after 16 to 30 hrs hrs by microscopic analysis; type: functional, cell-based
In short: (§1)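 Actively growing (30–50% confluent) cells were given a single 2 μM dose, with DMSO as the vehicle control, for 16 h. They were imaged by microscopy with a 10×10 lens. Triplicate dishes (technical repeats) were trypsinised, diluted and blindly counted on a hemacytometer, averaging the four corner squares to give cells per dish. Treated and control means were compared by two-tailed t-test.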

F9 [2] = assay: Cytotoxicity against mouse F9 cells at 2 uM after 16 to 30 hrs hrs by microscopic analysis; type: functional, cell-based; in short: as §1
PA-1 [3] = assay: Cytotoxicity against human PA1 cells at 2 uM after 16 to 30 hrs hrs by microscopic analysis; type: functional, cell-based; in short: as §1
[4] = target: Lysine-specific histone demethylase 1A (Mus musculus) (UniProt Q6ZQ88); assay: Inhibition of LSD1 in mouse F9 cells assessed as downregulation of OCT4 protein at 20 to 40 uM by Western blot analysis; type: cell-based
In short: (§2)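 F9 cells exposed 30 h to a range of concentrations, then lysed directly in 0.5% SDS lysis buffer with protein loads equalized. SOX2 and OCT4 detected by Western blot, actin as loading control, bands quantified.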

HCT-116 [5] = assay: Cytotoxicity against human HCT116 cells assessed as cell growth inhibition at >40 uM after 16 hrs by microscopic analysis; type: functional, cell-based
In short: (§3)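 Actively growing HCT116 or PA-1 cells (30–50% confluent), DMSO vehicle control, exposed 16 h over a range of concentrations. Cells imaged by microscope (10×10 lens). Triplicate dishes trypsinized, diluted, spotted blind on a hemacytometer, four corners counted for mean cells per dish. Treated vs control compared by two-tailed t-test. Three independent experiments.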

[6] = target: Lysine-specific histone demethylase 1A (Homo sapiens) (UniProt O60341); assay: Inhibition of LSD1 in human PA1 cells assessed as increase in H3K4me1 levels at 20 uM after 16 hrs by Western blot analysis; type: cell-based
In short: (§4)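 Actively growing HCT116 or PA-1 cells were treated with CBB3001 or DMSO vehicle for 16 hours. Total histones were extracted, and mono-, di- and trimethylated H3K4 and total histone H3 were probed by Western blot with specific antibodies and quantified. Treatments were run in technical triplicate.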

PA-1 [7] = assay: Reversible growth inhibitory activity of human PA1 cells at 20 to 40 uM preincubated for 24 hrs followed by 24 hrs recovery by microscopic analysis; type: functional, cell-based
In short: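 PA-1 cells in active growth, exposed 24 h to a range of concentrations. Compound removed, cells washed extensively and regrown 24 h in fresh medium without compound. Cells imaged, then triplicate dishes trypsinized and counted blind on a hemacytometer (four corners). Three independent experiments.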

[8] = target: Lysine-specific histone demethylase 1A (Homo sapiens) (UniProt O60341); assay: Inhibition of LSD1 in human PA1 cells assessed as downregulation of OCT4 protein expression at 20 uM after 16 hrs by Western blot analysis; type: cell-based
In short: (§5)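 PA-1 cells in log-phase growth were exposed to CBB3001 for 16 hours and lysed directly in buffer containing 0.5% SDS. Equalized lysates were Western blotted for SOX2, OCT4, LSD1, H3K4me1/2/3 and histone H3 using specific antibodies, with band quantification.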

PA-1 [9] = assay: Cytotoxicity against human PA1 cells assessed as cell growth inhibition at 5 to 20 uM after 12 to 16 hrs by microscopic analysis; type: functional, cell-based; in short: as §3
[10] = target: Lysine-specific histone demethylase 1A (Homo sapiens) (UniProt O60341); assay: Inhibition of LSD1 in human HCT116 cells assessed as increase in H3K4me2 levels at 20 uM after 16 hrs by Western blot analysis; type: cell-based; in short: as §4
F9 [11] = assay: Growth inhibition of mouse F9 cells at 20 to 40 uM after 30 hrs by microscopic analysis; type: functional, cell-based
In short: (§6)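 F9 or NIH3T3 cells in active growth, exposed 30 h to a range of concentrations with DMSO controls, then imaged by microscope. Triplicate dishes trypsinized and counted blind on a hemacytometer (four corners, mean cells per dish). Control vs treated compared by two-tailed equal-variance t-test.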

[12] = target: Lysine-specific histone demethylase 1A (Homo sapiens) (UniProt O60341); assay: Inhibition of LSD1 in human PA1 cells assessed as downregulation of SOX2 protein expression at 20 to 40 uM after 16 hrs by Western blot analysis; type: cell-based; in short: as §5
PA-1 [13] = assay: Effect on H3K4me3 levels in human PA1 cells at 20 uM after 16 hrs by Western blot analysis; type: functional, cell-based
In short: (§7)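 HCT116 or PA-1 cells exposed 16 h to a range of concentrations. Total histones extracted. Mono-, di- and trimethylated H3K4 and total histone H3 detected by Western blot with specific antibodies and quantified.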

[14] = target: Lysine-specific histone demethylase 1A (Homo sapiens) (UniProt O60341); assay: Inhibition of LSD1 in human HCT116 cells assessed as increase in H3K4me1 levels at 20 uM after 16 hrs by Western blot analysis; type: cell-based; in short: as §4
NIH3T3 = assay: Growth inhibition of mouse NIH/3T3 cells at 20 to 40 uM after 30 hrs by microscopic analysis; type: cell-based; conditions: nih3t3, 30 h; in short: as §6
[15] = target: Lysine-specific histone demethylase 1A (Homo sapiens) (UniProt O60341); assay: Inhibition of LSD1 in human PA1 cells assessed as downregulation of SOX2 protein at 10 to 40 uM after 16 hrs by Western blot analysis
[16] = target: Lysine-specific histone demethylase 1A (Homo sapiens) (UniProt O60341); assay: Inhibition of LSD1 in human PA1 cells assessed as downregulation of OCT4 protein at 10 to 40 uM after 16 hrs by Western blot analysis
[17] = target: Lysine-specific histone demethylase 1A (Homo sapiens) (UniProt O60341); assay: Inhibition of LSD1 in human PA1 cells assessed as increase in H3K4me2 levels at 20 uM after 16 hrs by Western blot analysis; type: cell-based; in short: as §4
[18] = target: Lysine-specific histone demethylase 1A (Mus musculus) (UniProt Q6ZQ88); assay: Inhibition of LSD1 in mouse F9 cells assessed as downregulation of SOX2 protein at 20 to 40 uM by Western blot analysis; type: cell-based; in short: as §2
HCT-116 [19] = assay: Effect on H3K4me3 levels in human HCT116 cells at 20 uM after 16 hrs by Western blot analysis; type: functional, cell-based; in short: as §7

Compound | Activity (HCT-116 [1]) | Activity (F9 [2]) | Activity (PA-1 [3]) | inhibition [4] | growth inhibition (GI) (HCT-116 [5]) | inhibition [6] | growth inhibition (GI) (PA-1 [7]) | inhibition [8] | growth inhibition (GI) (PA-1 [9]) | inhibition [10] | growth inhibition (GI) (F9 [11]) | inhibition [12] | Activity (PA-1 [13]) | inhibition [14] | growth inhibition (GI) (NIH3T3) | inhibition [15] | inhibition [16] | inhibition [17] | inhibition [18] | Activity (HCT-116 [19])
N[C@H]1CC[C@H](N[C@@H]2C[C@H]2c2ccccc2)CC1 | Active | Active | Active | – | – | – | – | – | – | – | – | – | – | – | – | – | – | – | – | –
CC(C)(C)OC(=O)N[C@@H]1C[C@H]1c1ccc(OC(=O)OC(C)(C)C)cc1 | – | – | – | Active | inactive | Active | inactive | Active | Active | Active | Active | Active | inactive | Active | Non-Toxic | Active | Active | Active | Active | inactive
